Assay [1] can be described thus: Inhibition of monkey FBase. Also noted: species or system Macaca mulatta.
A short description of assay [2]: Antidiabetic activity in monkey hepatocytes assessed as inhibition of glucose production after 4 hrs. In kind it is functional, cell-based. The note with it: Macaca mulatta, Hepatocyte. In outline:
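Monkey hepatocytes in phosphate buffered saline with 25 mM sodium bicarbonate, 25 mM HEPES, 1% BSA; compound preincubation only 2 min, then washed out and cells incubated 4 h with 10 mM lactate plus 1 mM pyruvate. Medium glucose measured by Glucose CII-test; IC50 reported as mean SD (n = 7).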

Assay [3] concerns the target T1, Fructose-1,6-bisphosphatase 1 (Homo sapiens, UniProt P09467).
T1 sequence (P09467 whole entry): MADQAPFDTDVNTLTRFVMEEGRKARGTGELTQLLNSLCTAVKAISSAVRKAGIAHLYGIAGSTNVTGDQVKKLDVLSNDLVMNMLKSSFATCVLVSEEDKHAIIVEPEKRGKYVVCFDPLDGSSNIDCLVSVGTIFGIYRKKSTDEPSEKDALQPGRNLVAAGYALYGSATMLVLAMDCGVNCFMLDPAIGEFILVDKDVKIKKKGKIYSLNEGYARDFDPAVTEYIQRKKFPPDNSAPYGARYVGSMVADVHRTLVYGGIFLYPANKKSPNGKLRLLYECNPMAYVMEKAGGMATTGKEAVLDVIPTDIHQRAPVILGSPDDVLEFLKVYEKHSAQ
Briefly: Inhibition of human FBase.

A further assay deals with Cynomolgus monkey. Nature of the assay: Antidiabetic activity in cynomolgus monkey assessed as decrease in blood glucose level at 20 mg/kg, po after 4 hrs. Type of assay: functional, organism-based. The arrangement: dose 20 mg/kg. The note with it: Macaca fascicularis. A digest of the protocol: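 Overnight-fasted cynomolgus monkeys (n = 7, 5–8 years old) dosed orally at 20 mg/kg in vehicle (50% PEG 400, 0.5% MC, 0.5% Tween 80) or vehicle alone; crossover in same animals with at least 2-week washout. Blood drawn predose and 1–12 h post-dose; plasma glucose read on i-STAT 300F analyser; mean S.E.M., paired t-test versus vehicle.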

Molecules are shown by their SMILES. Activity calls are given as the source filed them. The rule behind the calls is not given here.

For `CCOC(=O)[C@H](C)NP(=O)(COc1ccc(C(N)=O)c2c1-c1ncsc1C2)N[C@@H](C)C(=O)OCC`, the IC50 in assay [1] worked out at 22 nM; in assay [2], 94000 nM; in assay [3] it was 1 nM.

Regarding `CCOC(=O)[C@H](C)NP(=O)(COc1cc(C)c(C)c2c1-c1ncsc1C2)N[C@@H](C)C(=O)OCC`, the IC50 in assay [1] came out at 34 nM; in assay [2], 6800 nM; in assay [3], 10 nM. The result in the assay on Cynomolgus monkey was Active.

For `CCOC(=O)[C@H](C)NP(=O)(COc1ccc(C(=O)NCC(C)(C)C)c2c1-c1ncsc1C2)N[C@@H](C)C(=O)OCC`, the IC50 in assay [1] is 31 nM; in assay [2], more than 100000 nM; in assay [3], 11 nM.

With `CCOC(=O)[C@H](C)NP(=O)(COc1ccc(C(=O)NC)c2c1-c1ncsc1C2)N[C@@H](C)C(=O)OCC`, the IC50 in assay [1] was 19 nM; in assay [2] it was more than 100000 nM; in assay [3] it was 2 nM.

Take `Cc1cc(OCP(=O)(N[C@@H](C)C(=O)OC(C)C)N[C@@H](C)C(=O)OC(C)C)c2c(c1C)Cc1scnc1-2`: the results for the IC50 in assay [1], in assay [2] and in assay [3] were 34 nM, 9000 nM and 10 nM, respectively.

Regarding `CCOC(=O)[C@H](C)NP(=O)(COc1ccc(CC)c2c1-c1ncsc1C2)N[C@@H](C)C(=O)OCC`, the figures for the IC50 in assay [1], in assay [2] and in assay [3] were 23 nM, 23000 nM and 11 nM, respectively.

On to `CCOC(=O)[C@H](C)NP(=O)(N[C@@H](C)C(=O)OCC)c1ccc(-c2nc(N)sc2CC(C)C)o1`, for which the IC50 was determined as 30 nM in assay [1], 10000 nM in assay [2] and 10 nM in assay [3].

On to `CCOC(=O)[C@H](C)NP(=O)(COc1ccc(C)c2c1-c1ncsc1C2)N[C@@H](C)C(=O)OCC`, for which the IC50 in assay [1] stood at 24 nM; in assay [2] it was 7400 nM; in assay [3] it was 8 nM.

For the molecule `CCOC(=O)CNP(=O)(COc1cc(C)c(C)c2c1-c1ncsc1C2)NCC(=O)OCC`, the IC50 in assay [1] was found to be 34 nM; in assay [2] it was 9400 nM; in assay [3] it was 10 nM.
